Laboratory results: ChEMBL document CHEMBL1158454, “Discovery of a potent and orally active hedgehog pathway antagonist (IPI-926)” (J Med Chem, 2009)
Active and inactive are the calls of the source.

How the values were obtained:
[1] = Inhibition of HedgeHog pathway in mouse C3H10T1/2 cells assessed as inhibition of 20-(S)-hydroxysterol/22-(S)-hydroxysterol-induced osteoblastic differentiation after 72 hrs by alkaline phosphatase assay; conditions: C3H 10T1/2, 72 h
[2] = in vitro; conditions: human
[3] = Plasma clearance in Beagle dog at 1 mg/kg, iv; type: ADME, organism-based, Canis lupus familiaris; parameters: dose 1 mg/kg, route intravenous
In short: (§1)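 Plasma sampled at 0.083-24 h (T_last 24 h), protein-precipitated with acetonitrile containing jervine internal standard, and quantified by LC/MS/MS. Parameters taken from the concentration-time profile.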

[4] = Plasma clearance in CD1 mouse at 1 mg/kg, iv; type: ADME, organism-based; parameters: dose 1 mg/kg, route intravenous
In short: as §1

[5] = Elimination half life in Sprague-Dawley rat at 1 mg/kg, iv; type: ADME, organism-based; parameters: dose 1 mg/kg, route intravenous; conditions: in vivo, read-out: beta t1/2 (converted)
In short: as §1

[6] = tested on: Mus musculus; assay: Antitumor activity against Ptc+/- Hic+/- mouse B837Tx cells allografted in NOD/SCID mouse assessed as effect on recurrence rate on post treatment at 25 mg/kg, po administered daily for 21 days; type: functional, organism-based; parameters: dose 25 mg/kg
[7] = Oral bioavailability in Sprague-Dawley rat at 5 mg/kg; type: ADME, organism-based; conditions: in vivo
[8] = Oral bioavailability in CD1 mouse at 5 mg/kg; type: ADME, organism-based; conditions: in vivo
[9] = Elimination half life in Beagle dog at 1 mg/kg, iv; type: ADME, organism-based, Canis lupus familiaris; parameters: dose 1 mg/kg, route intravenous; conditions: in vivo, read-out: beta t1/2 (converted)
In short: as §1

[10] = Plasma clearance in Sprague-Dawley rat at 1 mg/kg, iv; type: ADME, organism-based; parameters: dose 1 mg/kg, route intravenous
In short: as §1

[11] = Oral bioavailability in Beagle dog at 4 mg/kg; type: ADME, organism-based, Canis lupus familiaris; conditions: in vivo
[12] = Volume of distribution in cynomolgus monkey at 1 mg/kg, iv; type: ADME, organism-based, Macaca fascicularis; parameters: dose 1 mg/kg, route intravenous; conditions: in vivo
In short: as §1

[13] = Elimination half life in CD1 mouse at 1 mg/kg, iv; type: ADME, organism-based; parameters: dose 1 mg/kg, route intravenous; conditions: in vivo, read-out: beta t1/2 (converted)
In short: as §1

[14] = Toxicity in po dosed Ptc+/- Hic+/- mouse B837Tx cells allografted NOD/SCID mouse assessed as maximum tolerated dose after 5 days; type: organism-based; conditions: in vivo
In short: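 Tumor-bearing immunocompromised mice received repeat oral dosing for 5 days. MTD was defined as the dose tolerated by all animals (N = 3).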

[15] = Plasma clearance in cynomolgus monkey at 1 mg/kg, iv; type: ADME, organism-based, Macaca fascicularis; parameters: dose 1 mg/kg, route intravenous
In short: as §1

[16] = Elimination half life in cynomolgus monkey at 1 mg/kg, iv; type: ADME, organism-based, Macaca fascicularis; parameters: dose 1 mg/kg, route intravenous; conditions: in vivo, read-out: beta t1/2 (converted)
In short: as §1

[17] = Volume of distribution in CD1 mouse at 1 mg/kg, iv; type: ADME, organism-based; parameters: dose 1 mg/kg, route intravenous; conditions: in vivo
In short: as §1

[18] = tested on: Mus musculus; assay: Antitumor activity against Ptc+/- Hic+/- mouse B837Tx cells allografted in NOD/SCID mouse assessed as median time to unmeasurable tumor volume at 25 mg/kg, po administered daily for 21 days; type: functional, organism-based; parameters: dose 25 mg/kg
[19] = Oral bioavailability in cynomolgus monkey at 4 mg/kg; type: ADME, organism-based, Macaca fascicularis; conditions: in vivo
[20] = tested on: Mus musculus; assay: Antitumor activity against Ptc+/- Hic+/- mouse B837Tx cells allografted in NOD/SCID mouse assessed as tumor-free interval on 21 days post treatment at 25 mg/kg, po administered daily for 21 days; type: functional, organism-based; parameters: dose 25 mg/kg
[21] = Volume of distribution in Sprague-Dawley rat at 1 mg/kg, iv; type: ADME, organism-based; parameters: dose 1 mg/kg, route intravenous; conditions: in vivo
In short: as §1

[22] = Volume of distribution in Beagle dog at 1 mg/kg, iv; type: ADME, organism-based, Canis lupus familiaris; parameters: dose 1 mg/kg, route intravenous; conditions: in vivo
In short: as §1

[23] = tested on: Mus musculus; assay: Antitumor activity against Ptc+/- Hic+/- mouse B837Tx cells allografted in NOD/SCID mouse assessed as median time to unmeasurable tumor volume at 40 mg/kg, po administered daily for 21 days; type: functional
In short: (§2)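 NOD/SCID mice given 1 × 10^6 B837Tx cells in the right hind flank. Once tumors reached about 100-200 mm³, N=10/group were gavaged daily for 21 days. Vehicle: 30% (w/w) HPBCD in 0.1 M citrate phosphate buffer, pH 3, dosing solutions 5-10 mg/mL. Tumors measured in two perpendicular dimensions by caliper 3 times weekly. Regrowth monitored over a 21-day post-treatment phase.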

[24] = tested on: Mus musculus; assay: Antitumor activity against Ptc+/- Hic+/- mouse B837Tx cells allografted in NOD/SCID mouse assessed as effect on recurrence rate on post treatment at 40 mg/kg, po administered daily for 21 days; type: functional, organism-based; parameters: dose 40 mg/kg
In short: as §2

[25] = tested on: Mus musculus; assay: Antitumor activity against Ptc+/- Hic+/- mouse B837Tx cells allografted in NOD/SCID mouse assessed as tumor-free interval on 21 days post treatment at 40 mg/kg, po administered daily for 21 days; type: functional
In short: as §2

Compound | EC50 [1] [nM] | half-life at 0.5 µM ([2]; liver microsomes) [h] | half-life at 0.5 µM ([2]; microsomes) [h] | other results
CC1=C2C[C@H]3[C@@H](CC[C@@H]4C[C@@H](O)CC[C@@]43C)[C@@H]2CC[C@@]2(C1)O[C@@H]1C[C@H](C)CN[C@H]1[C@H]2C | 23 | 0.333 | – | –
CC1=C2C[C@H]3[C@@H](CC[C@H]4CC(=O)CC[C@@]43C)[C@@H]2CC[C@@]2(C1)O[C@@H]1C[C@H](C)CN[C@H]1[C@H]2C | 400 | – | 1.25 | –
CC1=C2C[C@H]3[C@@H](CC[C@@H]4C[C@@H](NS(C)(=O)=O)CC[C@@]43C)[C@@H]2CC[C@@]2(C1)O[C@@H]1C[C@H](C)CN[C@H]1[C@H]2C | 90 | – | 0.5 | –
CO[C@H]1CC[C@@]2(C)[C@H](CC[C@H]3[C@@H]4CC[C@@]5(CC(C)=C4C[C@@H]32)O[C@@H]2C[C@H](C)CN[C@H]2[C@H]5C)C1 | 490 | – | > 3.33 | –
CO[C@@H]1CC[C@@]2(C)[C@H](CC[C@H]3[C@@H]4CC[C@@]5(CC(C)=C4C[C@@H]32)O[C@@H]2C[C@H](C)CN[C@H]2[C@H]5C)C1 | 180 | – | 0.333 | –
CC1=C2C[C@H]3[C@@H](CC[C@@H]4CCCC[C@@]43C)[C@@H]2CC[C@@]2(C1)O[C@@H]1C[C@H](C)CN[C@H]1[C@H]2C | 760 | – | – | –
CO/N=C1\CC[C@@]2(C)[C@H](CC[C@H]3[C@@H]4CC[C@@]5(CC(C)=C4C[C@@H]32)O[C@@H]2C[C@H](C)CN[C@H]2[C@H]5C)C1 | 160 | 0.917 | – | –
CC1=C2C[C@H]3[C@@H](CC[C@@H]4Cc5nocc5C[C@@]43C)[C@@H]2CC[C@@]2(C1)O[C@@H]1C[C@H](C)CN[C@H]1[C@H]2C | 62 | – | 0.133 | –
CC1=C2C[C@H]3[C@@H](CC[C@@H]4C[C@H](O)CC[C@@]43C)[C@@H]2CC[C@@]2(C1)O[C@@H]1C[C@H](C)CN[C@H]1[C@H]2C | 9 | 0.667 | – | –
CC1=C2C[C@H]3[C@@H](CC[C@@H]4CC(=O)CC[C@@]43C)[C@@H]2CC[C@@]2(C1)O[C@@H]1C[C@H](C)CN[C@H]1[C@H]2C | 13 | – | 1.17 | –
CC1=C2C[C@H]3[C@@H](CC[C@@H]4Cc5nc(C)sc5C[C@@]43C)[C@@H]2CC[C@@]2(C1)O[C@@H]1C[C@H](C)CN[C@H]1[C@H]2C | 270 | 1.67 | – | –
CC1=C2C[C@H]3[C@@H](CC[C@@H]4CN(C)C(=O)CC[C@@]43C)[C@@H]2CC[C@@]2(C1)O[C@@H]1C[C@H](C)CN[C@H]1[C@H]2C | 40 | – | 0.767 | –
CC1=C2C[C@H]3[C@@H](CC[C@@H]4Cc5nn(C)cc5C[C@@]43C)[C@@H]2CC[C@@]2(C1)O[C@@H]1C[C@H](C)CN[C@H]1[C@H]2C | 54 | 0.583 | – | –
CC1=C2C[C@H]3[C@@H](CC[C@@H]4Cc5nonc5C[C@@]43C)[C@@H]2CC[C@@]2(C1)O[C@@H]1C[C@H](C)CN[C@H]1[C@H]2C | 230 | 0.133 | – | –
CC1=C2C[C@H]3[C@@H](CC[C@@H]4c5c[nH]nc5CC[C@@]43C)[C@@H]2CC[C@@]2(C1)O[C@@H]1C[C@H](C)CN[C@H]1[C@H]2C | 220 | – | 0.45 | –
CC1=C2C[C@H]3[C@@H](CC[C@@H]4Cc5nn(S(=O)(=O)c6ccc(C)cc6)cc5C[C@@]43C)[C@@H]2CC[C@@]2(C1)O[C@@H]1C[C@H](C)CN[C@H]1[C@H]2C | 900 | 1.08 | – | –
CC1=C2C[C@H]3[C@@H](CC[C@@H]4C[C@@H](n5ccnn5)CC[C@@]43C)[C@@H]2CC[C@@]2(C1)O[C@@H]1C[C@H](C)CN[C@H]1[C@H]2C | 130 | 1.17 | – | –
CC1=C2C[C@H]3[C@@H](CC[C@@H]4Cc5nn(S(C)(=O)=O)cc5C[C@@]43C)[C@@H]2CC[C@@]2(C1)O[C@@H]1C[C@H](C)CN[C@H]1[C@H]2C | 140 | 3 | – | –
CC1=C2C[C@H]3[C@@H](CC[C@@H]4C[C@@H](N)CC[C@@]43C)[C@@H]2CC[C@@]2(C1)O[C@@H]1C[C@H](C)CN[C@H]1[C@H]2C | > 1000 | – | – | –
CC1=C2C[C@H]3[C@@H](CC[C@@H]4C/C(=N/O)CC[C@@]43C)[C@@H]2CC[C@@]2(C1)O[C@@H]1C[C@H](C)CN[C@H]1[C@H]2C | 15 | – | 0.75 | –
CC(=O)N[C@H]1CC[C@@]2(C)[C@H](CC[C@H]3[C@@H]4CC[C@@]5(CC(C)=C4C[C@@H]32)O[C@@H]2C[C@H](C)CN[C@H]2[C@H]5C)C1 | 300 | – | 1 | –
CC1=C2C[C@H]3[C@@H](CCC4=CC(=O)CC[C@@]43C)[C@@H]2CC[C@@]2(C1)O[C@@H]1C[C@H](C)CN[C@H]1[C@H]2C | 300 | – | 1.25 | clearance [3]: 78.3 mL/min/kg; clearance [4]: 60 mL/min/kg; half-life [5]: 1.7 h; Activity [6]: inactive; bioavailability [7]: 13%; bioavailability [8]: 79%; half-life [9]: 2.2 h; clearance [10]: 207 mL/min/kg; bioavailability [11]: 7%; Vd [12]: 21.3 L/kg; half-life [13]: 3.5 h; MTD at 120 h [14]: 25 mg/kg; clearance [15]: 103 mL/min/kg; half-life [16]: 2.4 h; Vd [17]: 18 L/kg; Activity [18]: inactive; bioavailability [19]: 69%; Activity [20]: inactive; Vd [21]: 28 L/kg; Vd [22]: 13.9 L/kg
CC1=C2C[C@H]3[C@@H](CC[C@@H]4Cc5n[nH]c(C(F)(F)F)c5C[C@@]43C)[C@@H]2CC[C@@]2(C1)O[C@@H]1C[C@H](C)CN[C@H]1[C@H]2C | 170 | 3.33 | – | –
CC(=O)N[C@@H]1CC[C@@]2(C)[C@H](CC[C@H]3[C@@H]4CC[C@@]5(CC(C)=C4C[C@@H]32)O[C@@H]2C[C@H](C)CN[C@H]2[C@H]5C)C1 | 17 | – | 1.08 | –
CC1=C2C[C@H]3[C@@H](CC[C@@H]4Cc5[nH][nH]c(=O)c5C[C@@]43C)[C@@H]2CC[C@@]2(C1)O[C@@H]1C[C@H](C)CN[C@H]1[C@H]2C | 170 | 1.67 | – | –
CC1=C2C[C@H]3[C@@H](CC[C@@H]4C[C@H](N)CC[C@@]43C)[C@@H]2CC[C@@]2(C1)O[C@@H]1C[C@H](C)CN[C@H]1[C@H]2C | > 1000 | – | – | –
CC1=C2C[C@H]3[C@@H](CC=C4C[C@@H](O)CC[C@@]43C)[C@@H]2CC[C@]12O[C@@H]1C[C@H](C)CN[C@H]1[C@H]2C | – | – | – | Activity [23]: inactive; Activity [24]: inactive; Activity [25]: inactive
CC1=C2C[C@H]3[C@@H](CC[C@@H]4C[C@H](n5ccnn5)CC[C@@]43C)[C@@H]2CC[C@@]2(C1)O[C@@H]1C[C@H](C)CN[C@H]1[C@H]2C | 24 | 0.667 | – | –
